Source: ChEMBL document CHEMBL2203081 (Bioorg Med Chem Lett, 2012)

Assays:
[1] = target: Epidermal growth factor receptor (Homo sapiens) (UniProt P04626+P00533+Q15303+P21860); test: Inhibition of EGFR L747-T751del, Sins mutant assessed as residual activity at 10 uM relative to control; format: protein assay
In short: (§1)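 Competition kinase-binding assay (KINOMEscan) across a non-redundant panel of 329 kinases beyond the radiometric panel; residual binding expressed relative to control.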

[2] = target: Ephrin type-A receptor 7 (Homo sapiens) (UniProt Q15375); test: Inhibition of EPHA7 assessed as residual activity at 10 uM relative to control; in short: as §1
[3] = target: Mitogen-activated protein kinase kinase kinase kinase 3 (Homo sapiens) (UniProt Q8IVH8); test: Inhibition of MAP4K3 assessed as residual activity at 10 uM relative to control
[4] = target: Tyrosine-protein kinase Tec (Homo sapiens) (UniProt P42680); test: Inhibition of TEC assessed as residual activity at 10 uM relative to control
[5] = target: Myotonin-protein kinase (Homo sapiens) (UniProt Q09013); test: Inhibition of DMPK assessed as residual activity at 10 uM relative to control; in short: as §1
[6] = target: T1, Mitogen-activated protein kinase kinase kinase 7 (Homo sapiens) (UniProt O43318); test: Inhibition of TAK1 assessed as residual activity at 10 uM relative to control
T1 sequence (whole entry): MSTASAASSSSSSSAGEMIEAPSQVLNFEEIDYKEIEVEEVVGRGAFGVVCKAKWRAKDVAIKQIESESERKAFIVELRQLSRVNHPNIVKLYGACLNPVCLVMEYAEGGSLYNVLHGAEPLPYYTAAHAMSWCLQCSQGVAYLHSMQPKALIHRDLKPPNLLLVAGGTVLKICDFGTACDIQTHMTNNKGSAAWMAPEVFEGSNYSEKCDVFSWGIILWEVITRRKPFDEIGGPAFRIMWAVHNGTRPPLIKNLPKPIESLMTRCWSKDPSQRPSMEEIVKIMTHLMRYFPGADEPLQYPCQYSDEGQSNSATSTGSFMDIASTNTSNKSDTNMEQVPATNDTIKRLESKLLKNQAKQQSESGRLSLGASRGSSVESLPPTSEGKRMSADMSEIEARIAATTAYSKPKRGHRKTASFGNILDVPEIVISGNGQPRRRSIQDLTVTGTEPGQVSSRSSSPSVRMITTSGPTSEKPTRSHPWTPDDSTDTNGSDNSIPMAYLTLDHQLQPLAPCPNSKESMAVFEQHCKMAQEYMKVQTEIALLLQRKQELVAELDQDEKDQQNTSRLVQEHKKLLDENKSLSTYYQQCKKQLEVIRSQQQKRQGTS

[7] = target: Serine/threonine-protein kinase Sgk1 (Homo sapiens) (UniProt O00141); test: Inhibition of SGK assessed as residual activity at 10 uM relative to control
[8] = target: Serine/threonine-protein kinase DCLK1 (Homo sapiens) (UniProt O15075); test: Inhibition of DCAMKL1 assessed as residual activity at 10 uM relative to control; in short: as §1
[9] = target: Serine/threonine-protein kinase 35 (Homo sapiens) (UniProt Q8TDR2); test: Inhibition of STK35 assessed as residual activity at 10 uM relative to control
[10] = target: Tyrosine-protein kinase receptor UFO (Homo sapiens) (UniProt P30530); test: Inhibition of AXL assessed as residual activity at 10 uM relative to control
[11] = tested on: Mast/stem cell growth factor receptor Kit (Homo sapiens), P10721 [L576P]; test: Inhibition of KIT L576P mutant assessed as residual activity at 10 uM relative to control
[12] = target: Mitogen-activated protein kinase 13 (Homo sapiens) (UniProt O15264); test: Inhibition of p38-delta assessed as residual activity at 10 uM relative to control
[13] = target: Macrophage-stimulating protein receptor (Homo sapiens) (UniProt Q04912); test: Inhibition of MST1R assessed as residual activity at 10 uM relative to control
[14] = target: T1, Mitogen-activated protein kinase kinase kinase 7 (Homo sapiens); test: Inhibition of TAK1 assessed as residual activity at 10 uM
[15] = target: Dual specificity mitogen-activated protein kinase kinase 1 (Homo sapiens) (UniProt Q02750); test: Inhibition of MKK1 assessed as residual activity at 1 uM
[16] = tested on: Receptor-type tyrosine-protein kinase FLT3 (Homo sapiens), P36888 [D835H]; test: Inhibition of FLT3 D835H mutant assessed as residual activity at 10 uM relative to control
[17] = tested on: Tyrosine-protein kinase ABL1 (Homo sapiens), P00519 [F317I]; test: Inhibition of phosphorylated ABL1 F317I mutant assessed as residual activity at 10 uM relative to control
[18] = target: Cyclin-dependent kinase-like 2 (Homo sapiens) (UniProt Q92772); test: Inhibition of CDKL2 assessed as residual activity at 10 uM relative to control
[19] = target: RAC-gamma serine/threonine-protein kinase (Homo sapiens) (UniProt Q9Y243); test: Inhibition of AKT3 assessed as residual activity at 10 uM relative to control
[20] = target: Inhibitor of nuclear factor kappa-B kinase subunit epsilon (Homo sapiens) (UniProt Q14164); test: Inhibition of IKKe assessed as residual activity at 10 uM
[21] = target: Insulin receptor (Homo sapiens) (UniProt P06213); test: Inhibition of INSR assessed as residual activity at 10 uM relative to control
[22] = target: Serine/threonine-protein kinase LATS2 (Homo sapiens) (UniProt Q9NRM7); test: Inhibition of LATS2 assessed as residual activity at 10 uM relative to control
[23] = target: Angiopoietin-1 receptor (Homo sapiens) (UniProt Q02763); test: Inhibition of TIE2 assessed as residual activity at 10 uM
[24] = tested on: Receptor-type tyrosine-protein kinase FLT3 (Homo sapiens), P36888 [N841I]; test: Inhibition of FLT3 N841I mutant assessed as residual activity at 10 uM relative to control
[25] = target: Myosin light chain kinase, smooth muscle (Homo sapiens) (UniProt Q15746); test: Inhibition of MYLK assessed as residual activity at 10 uM relative to control

Sequence of Ephrin type-A receptor 7 (Homo sapiens) (Q15375 28-998 limits assumed): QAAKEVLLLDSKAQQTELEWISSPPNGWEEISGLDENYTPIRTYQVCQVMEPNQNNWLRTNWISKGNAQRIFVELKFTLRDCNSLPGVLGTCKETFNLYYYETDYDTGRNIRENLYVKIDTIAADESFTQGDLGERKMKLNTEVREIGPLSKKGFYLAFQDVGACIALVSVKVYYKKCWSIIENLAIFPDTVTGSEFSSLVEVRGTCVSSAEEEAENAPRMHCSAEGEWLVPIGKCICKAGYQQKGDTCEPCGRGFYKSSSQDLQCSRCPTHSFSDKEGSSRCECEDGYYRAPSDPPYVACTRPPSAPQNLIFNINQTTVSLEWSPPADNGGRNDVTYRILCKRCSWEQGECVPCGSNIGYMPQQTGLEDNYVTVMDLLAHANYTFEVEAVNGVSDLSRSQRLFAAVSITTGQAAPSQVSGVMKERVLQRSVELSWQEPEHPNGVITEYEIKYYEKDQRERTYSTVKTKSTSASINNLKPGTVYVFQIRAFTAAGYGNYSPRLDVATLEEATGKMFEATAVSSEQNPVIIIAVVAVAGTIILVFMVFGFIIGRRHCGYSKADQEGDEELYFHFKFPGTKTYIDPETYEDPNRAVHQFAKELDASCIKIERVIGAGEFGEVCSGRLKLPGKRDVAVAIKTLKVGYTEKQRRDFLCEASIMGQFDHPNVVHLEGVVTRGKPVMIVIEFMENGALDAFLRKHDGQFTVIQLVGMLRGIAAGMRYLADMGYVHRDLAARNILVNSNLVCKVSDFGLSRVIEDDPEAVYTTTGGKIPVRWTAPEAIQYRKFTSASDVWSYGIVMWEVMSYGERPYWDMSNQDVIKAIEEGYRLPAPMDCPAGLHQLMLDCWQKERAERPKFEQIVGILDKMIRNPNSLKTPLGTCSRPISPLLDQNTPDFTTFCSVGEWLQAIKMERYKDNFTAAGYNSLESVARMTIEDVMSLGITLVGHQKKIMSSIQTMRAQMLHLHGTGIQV
Sequence of Mitogen-activated protein kinase 13 (Homo sapiens) (O15264 whole entry): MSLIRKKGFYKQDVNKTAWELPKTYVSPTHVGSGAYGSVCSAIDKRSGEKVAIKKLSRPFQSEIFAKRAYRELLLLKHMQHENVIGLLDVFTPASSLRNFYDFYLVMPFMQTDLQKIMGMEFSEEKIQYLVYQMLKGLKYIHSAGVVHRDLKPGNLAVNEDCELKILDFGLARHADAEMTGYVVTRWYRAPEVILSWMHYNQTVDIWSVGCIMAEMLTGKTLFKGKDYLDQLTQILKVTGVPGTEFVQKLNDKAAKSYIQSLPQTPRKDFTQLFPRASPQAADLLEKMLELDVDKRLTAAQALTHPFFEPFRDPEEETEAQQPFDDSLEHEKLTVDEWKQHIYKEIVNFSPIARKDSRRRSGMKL
Sequence of Tyrosine-protein kinase Tec (Homo sapiens) (P42680 whole entry): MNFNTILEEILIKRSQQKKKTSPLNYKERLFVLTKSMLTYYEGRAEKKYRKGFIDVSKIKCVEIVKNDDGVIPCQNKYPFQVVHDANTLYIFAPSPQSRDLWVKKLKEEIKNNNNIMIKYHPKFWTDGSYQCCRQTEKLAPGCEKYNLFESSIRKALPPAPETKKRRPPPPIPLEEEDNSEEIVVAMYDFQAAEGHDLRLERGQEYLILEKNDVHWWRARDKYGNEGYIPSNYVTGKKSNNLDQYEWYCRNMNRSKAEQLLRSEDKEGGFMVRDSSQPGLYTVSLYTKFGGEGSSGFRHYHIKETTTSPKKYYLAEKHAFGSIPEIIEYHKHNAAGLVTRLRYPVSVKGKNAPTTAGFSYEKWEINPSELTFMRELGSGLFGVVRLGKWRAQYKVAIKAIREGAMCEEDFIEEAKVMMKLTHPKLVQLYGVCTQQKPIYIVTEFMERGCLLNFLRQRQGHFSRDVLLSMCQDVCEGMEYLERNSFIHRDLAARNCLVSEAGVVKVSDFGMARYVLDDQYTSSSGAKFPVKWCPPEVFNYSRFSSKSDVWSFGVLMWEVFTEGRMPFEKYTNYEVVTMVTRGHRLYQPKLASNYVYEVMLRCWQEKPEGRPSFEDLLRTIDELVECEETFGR
Sequence of Dual specificity mitogen-activated protein kinase kinase 1 (Homo sapiens) (Q02750 whole entry): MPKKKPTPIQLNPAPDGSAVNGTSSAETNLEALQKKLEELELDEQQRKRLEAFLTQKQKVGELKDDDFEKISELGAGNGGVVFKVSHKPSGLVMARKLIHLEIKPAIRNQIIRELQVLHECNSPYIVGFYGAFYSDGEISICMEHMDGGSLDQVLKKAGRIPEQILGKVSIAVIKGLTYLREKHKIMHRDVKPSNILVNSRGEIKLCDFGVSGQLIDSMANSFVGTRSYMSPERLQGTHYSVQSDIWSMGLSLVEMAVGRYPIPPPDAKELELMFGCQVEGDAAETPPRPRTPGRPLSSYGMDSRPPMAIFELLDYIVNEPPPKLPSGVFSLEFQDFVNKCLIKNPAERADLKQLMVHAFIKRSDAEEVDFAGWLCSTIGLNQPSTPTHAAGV
Sequence of Mast/stem cell growth factor receptor Kit (Homo sapiens), P10721 [L576P] (P10721 whole entry L576P): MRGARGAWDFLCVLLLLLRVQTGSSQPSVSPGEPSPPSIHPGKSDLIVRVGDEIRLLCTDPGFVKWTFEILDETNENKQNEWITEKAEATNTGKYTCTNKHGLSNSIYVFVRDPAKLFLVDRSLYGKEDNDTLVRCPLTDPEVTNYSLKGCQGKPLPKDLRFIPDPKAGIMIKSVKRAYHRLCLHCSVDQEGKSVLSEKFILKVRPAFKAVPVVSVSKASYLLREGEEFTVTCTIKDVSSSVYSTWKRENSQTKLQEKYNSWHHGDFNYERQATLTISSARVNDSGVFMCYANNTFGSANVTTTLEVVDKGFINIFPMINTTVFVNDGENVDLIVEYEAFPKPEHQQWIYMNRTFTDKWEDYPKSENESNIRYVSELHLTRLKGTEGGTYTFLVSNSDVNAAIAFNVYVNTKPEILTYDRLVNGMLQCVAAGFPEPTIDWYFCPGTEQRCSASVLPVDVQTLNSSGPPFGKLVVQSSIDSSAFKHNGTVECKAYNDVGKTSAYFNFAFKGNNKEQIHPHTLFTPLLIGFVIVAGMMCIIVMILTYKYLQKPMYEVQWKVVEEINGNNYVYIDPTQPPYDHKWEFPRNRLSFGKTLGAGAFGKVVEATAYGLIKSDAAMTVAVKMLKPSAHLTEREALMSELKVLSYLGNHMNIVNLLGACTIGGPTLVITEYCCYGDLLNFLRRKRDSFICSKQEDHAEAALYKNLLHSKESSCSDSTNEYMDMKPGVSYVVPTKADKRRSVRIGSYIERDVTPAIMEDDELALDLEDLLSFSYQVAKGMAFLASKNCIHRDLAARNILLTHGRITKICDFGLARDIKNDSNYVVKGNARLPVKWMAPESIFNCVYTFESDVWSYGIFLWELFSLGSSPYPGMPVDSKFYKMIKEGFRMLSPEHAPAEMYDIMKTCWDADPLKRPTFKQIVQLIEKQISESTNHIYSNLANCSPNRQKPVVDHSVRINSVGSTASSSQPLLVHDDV
Sequence of Insulin receptor (Homo sapiens) (P06213 28-758 limits assumed): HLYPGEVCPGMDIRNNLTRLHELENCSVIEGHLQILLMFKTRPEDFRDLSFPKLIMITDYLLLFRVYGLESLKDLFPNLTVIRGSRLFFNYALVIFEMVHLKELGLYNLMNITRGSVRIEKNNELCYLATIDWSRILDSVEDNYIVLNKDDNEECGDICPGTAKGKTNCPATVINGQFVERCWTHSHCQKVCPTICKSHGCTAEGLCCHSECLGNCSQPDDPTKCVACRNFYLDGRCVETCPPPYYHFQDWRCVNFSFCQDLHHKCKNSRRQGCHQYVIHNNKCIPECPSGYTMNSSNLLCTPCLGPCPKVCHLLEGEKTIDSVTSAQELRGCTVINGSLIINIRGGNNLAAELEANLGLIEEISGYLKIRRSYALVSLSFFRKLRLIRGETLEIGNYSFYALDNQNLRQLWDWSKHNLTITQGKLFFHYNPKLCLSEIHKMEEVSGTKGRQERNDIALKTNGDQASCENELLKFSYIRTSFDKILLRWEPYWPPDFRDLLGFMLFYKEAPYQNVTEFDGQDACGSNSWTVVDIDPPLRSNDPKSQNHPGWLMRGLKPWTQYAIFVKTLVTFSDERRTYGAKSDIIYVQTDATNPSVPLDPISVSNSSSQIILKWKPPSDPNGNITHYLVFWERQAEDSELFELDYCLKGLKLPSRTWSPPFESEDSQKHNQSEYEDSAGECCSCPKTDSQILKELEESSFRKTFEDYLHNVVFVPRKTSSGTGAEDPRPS
Sequence of Insulin receptor (Homo sapiens) (P06213 763-1382 limits assumed): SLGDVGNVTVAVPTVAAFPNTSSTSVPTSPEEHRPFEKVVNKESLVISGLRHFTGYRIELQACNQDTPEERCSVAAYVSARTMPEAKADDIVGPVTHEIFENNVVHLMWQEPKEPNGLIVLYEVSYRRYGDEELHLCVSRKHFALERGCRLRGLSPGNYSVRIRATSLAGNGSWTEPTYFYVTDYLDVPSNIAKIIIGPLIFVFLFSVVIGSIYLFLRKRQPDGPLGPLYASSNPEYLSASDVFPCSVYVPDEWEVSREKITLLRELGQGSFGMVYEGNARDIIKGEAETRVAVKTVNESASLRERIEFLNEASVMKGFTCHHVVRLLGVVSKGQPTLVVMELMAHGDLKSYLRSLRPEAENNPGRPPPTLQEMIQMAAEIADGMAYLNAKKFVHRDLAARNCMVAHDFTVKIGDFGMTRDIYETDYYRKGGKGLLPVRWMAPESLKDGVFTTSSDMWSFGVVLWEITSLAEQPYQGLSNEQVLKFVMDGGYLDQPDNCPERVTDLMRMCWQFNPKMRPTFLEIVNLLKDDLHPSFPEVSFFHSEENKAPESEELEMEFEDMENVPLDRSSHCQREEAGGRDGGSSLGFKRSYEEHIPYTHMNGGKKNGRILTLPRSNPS

SMILES: O=C(Nc1cccnc1)c1cc(-c2ccnc(F)c2)ccc1OCc1ccccc1
- Activity [1]: 69%
- Activity [2]: 60%
- Activity [3]: 60%
- Activity [4]: 53%
- Activity [5]: 58%
- Activity [6]: 59%
- Activity [7]: 33%
- Activity [8]: 57%
- Activity [9]: 44%
- Activity [10]: 46%
- Activity [11]: 52%
- Activity [12]: 75%
- Activity [13]: 17%
- Activity [14]: 101%
- Activity [15]: 77%
- Activity [16]: 13%
- Activity [17]: 38%
- Activity [18]: 77%
- Activity [19]: 51%
- Activity [20]: 102%
- Activity [21]: 44%
- Activity [22]: 32%
- Activity [23]: 133%
- Activity [24]: 30%
- Activity [25]: 27%
